KCC2 mod – modulators of human KCC2 chloride dependent transport; Q9H2X9; KCC2 cells, thallium flux FluoZin-2 fluorescence; B-score of Tl+ flux slope (higher = more flux/activation; lower = inhibition) at 10 µM; actives 2.2% (n = 190,000);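 active means thallium flux slope and its plate-corrected score both differing from the plate sample mean at a set confidence after two filtering rounds, in either direction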;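 further: slope of fluorescence scaled to starting intensity during 10 to 20 s after thallium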
Rad51 HR inh – blocks human Rad51 in homologous recombination; Q06609; hRad51 DNA strand exchange, fluorescence dequenching; inhibition, % at 10 µM; actives 0.085% (n = 200,000);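 active means inhibition above 40% at the single screening dose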;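 further: 0% = DMSO control wells and 100% = blanks with heterologous ssDNA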
Target sequence (Q06609 whole entry, looked up): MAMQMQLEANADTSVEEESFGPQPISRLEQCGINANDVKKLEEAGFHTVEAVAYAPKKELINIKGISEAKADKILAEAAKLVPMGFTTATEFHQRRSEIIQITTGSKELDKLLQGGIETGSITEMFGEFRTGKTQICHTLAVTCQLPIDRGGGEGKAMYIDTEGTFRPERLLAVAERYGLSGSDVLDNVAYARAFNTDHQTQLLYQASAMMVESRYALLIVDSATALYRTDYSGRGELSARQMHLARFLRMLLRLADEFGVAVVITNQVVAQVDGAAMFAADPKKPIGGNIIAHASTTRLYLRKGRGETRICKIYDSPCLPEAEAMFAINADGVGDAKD
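Test system: preformed human Rad51 ssDNA filaments; also added: Donor/quencher-labelled 47-bp dsDNA substrate; doses: 10 µM final, single point; times: 37 °C 15-min filament assembly, 30-min compound preincubation, 15-min exchange; detection: FRET fluorescence dequenching, excitation 485 nm, emission 520 nm; read-out basis: Fluorescence-based percent inhibition, control- and blank-normalised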
PKD1 inh – blocks activity of human protein kinase D1. PKD1 kinase fluorescence polarization assay. inhibition, % (test concentration not listed). actives 0.056% (n = 200,000). AID 797; in the data active means inhibition above about 50%
ROMK primary – modulators of human ROMK potassium channel. P48048. Tet-inducible ROMK, thallium flux fluorescence; actives lie on both sides. B-score at 10 µM. actives 2% (n = 130,000). AID 1918;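 active means signal ratio slope over the read window, or its plate-corrected B-score, at least 3 SD from the plate mean, either direction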;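 further: B-score of the F/F0 ratio slope over 7 to 12 s after thallium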
ROMK hit retest – confirmation of human ROMK potassium channel modulators | shares compounds with ROMK primary | ROMK thallium flux, fluorescence ratio; active compounds read low | normalized thallium flux (F/F0 slope) at 10 µM | actives 54% (n = 3,000) | AID 1917;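 active means Flux at 10 µM at least 3 SD below or above vehicle control mean in one or both replicates; inconclusive means no clear call, values can overlap the other calls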
Starred values were filed as active, the others as inactive; ? = inconclusive; / = no result given. The list is not random: actives were taken first. Their share in the collection is about 3%.

SMILES	KCC2 mod	Rad51 HR inh	PKD1 inh	ROMK primary	ROMK hit retest
CC(=O)c1sc(C(=O)O)c(-c2ccco2)c1-c1ccco1	/	10.2	/	/	/
CNc1ccc(/C=C(\C#N)c2ccccn2)cc1[N+](=O)[O-]	0.508	-11.5	-1.5	-0.136	/
O=C(C1CCCC1)N1CCN=C1SCc1cccc([N+](=O)[O-])c1	-0.376	4.5	-6.6	-1.7	/
COC(CN(C(=O)CCl)C(C(=O)NC1CCCCC1)c1ccc(C)cc1)OC (stereo not given)	0.207	17.8	5.7	-0.222	/
O=c1nc(/C=C/c2cc([N+](=O)[O-])ccc2Cl)cc(C(F)(F)F)[nH]1	-1.63	-1.2	-3.1	-6.05*	0.0403*
CC(Sc1ccccc1)C(=O)NN=C1CCN(C)CC1 (stereo not given)	/	-12.8	-4.1	0.83	/
S=c1[nH]nc(CSc2nc3ccccc3s2)o1	-5.5	-6.9	-7.6	0.869	/
CCOC(=O)c1ccc(NC(=O)c2nn(C)cc2Br)cc1	/	-8.2	0.4	-1.64	/
CCCCCCC(=O)NNC(=O)CC(=O)Nc1ccccc1C(=O)O	-1.59	-5.4	-7.3	/	/
Cc1ccccc1C(=O)NC(=S)Nc1ccc(N2CCOCC2)cc1	0.11	13.3	-3.6	0.564	/
CC(Sc1nc2sc3c(c2c(=O)n1-c1ccccc1)CCCC3)C(=O)O (stereo not given)	0.0148	-1.7	/	/	/
CCCC(=O)Nc1ccc(C(=O)Nc2ccc([N+](=O)[O-])cc2OC)cc1	-0.832	1.8	0.8	-0.916	/
O=C(CCC(=O)Nc1ccccc1)NNS(=O)(=O)c1ccccc1[N+](=O)[O-]	-0.0741	4.4	-0.1	0.444*	0.0869
O=C(NCC(c1ccco1)N1CCCCC1)c1ccc(OCc2ccccc2)cc1 (stereo not given)	/	/	2.1	-3.24*	0.0701
CCN(c1ccccc1)S(=O)(=O)c1ccc(N)c(OC)c1	-0.135	/	-4.4	3.49*	0.0814
CCOC(=O)CSC1=NC(=O)/C(=C/c2ccc(Br)cc2)S1	0.0227	-0.7	-4.9	-0.715	0.0614*
O=C(Nc1nnc(C(F)(F)F)s1)c1ccc(Br)s1	-0.984	-2.0	-3.7	-2.96*	0.0901
COc1ccc(-c2nc(CN3CCC(C(=O)N4CCc5ccccc54)CC3)c(C)o2)cc1OC	/	2.2	-7.3	/	?
Cc1ccccc1N1C(=O)c2sc3nc4c(c(=O)n3c2C1=O)CCC4	/	-3.2	3.4	-3.13*	0.0778
O=C1S/C(=C/c2ccc(N3CCOCC3)o2)C(=O)N1Cc1ccc(F)cc1	/	-80.0	-8.9	/	/
O=C(CC1=NCCNC(c2ccccc2)C1)c1ccccc1O (stereo not given)	0.859	/	11.9	-2.28*	?
CCOC(=O)c1ccc2nc(NC(=O)c3cccs3)sc2c1	1.07	-1.6	-6.6	/	0.0743
Cc1ccnc(NS(=O)(=O)c2ccc(NC(=O)c3cc(-c4ccc(Br)cc4)nc4ccccc34)cc2)n1	-1.64	-0.4	-1.9	/	/
Cc1c(NS(=O)(=O)c2ccc3c(c2)OCCO3)cccc1-c1nc2cccnc2s1	-1.29	-4.2	-0.6	/	/
O=C(Nc1ccccc1)Nc1ccc(C(=O)N2CCCC2)cc1	-1.39	/	1.9	0.141	/
Cc1cc(Cl)ccc1NC(=S)N1CCN(Cc2ccc3c(c2)OCO3)CC1	-0.116	2.8	-1.1	-0.451	/
COc1cc(Cl)c(C)cc1NC(=O)CNC(C)c1ccccc1OC (stereo not given)	-0.223	11.9	8.2	-3.99*	0.0611*

Compound activity as filed in PubChem BioAssay.
